Compound activity as filed in PubChem.
Keap1 Nrf2 FP: Keap1-Nrf2 protein-protein interaction inhibitors, primary screen, biochemical, fluorescence polarization, single point | Kelch-like ECH-associated protein 1 (Homo sapiens), Q14145 | Keap1 Kelch-Nrf2 peptide fluorescence polarization, 1536-well | inhibition, % at 9.4 µM | actives 0.15% (n = 340,000) | AID 504523, 2011; in the data active = inhibition above about 12%;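 note: human Keap1 Kelch domain with fluorescein labeled Nrf2 9mer peptide probe; 0% = neutral control wells and 100% = peptide positive control; higher means more block of Keap1 binding to Nrf2 peptide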
APOBEC3A inh: APOBEC3A ssDNA deaminase inhibitors, primary screen, selectivity assay for APOBEC3G inhibitor project, biochemical, FAM/TAMRA oligo cleavage fluorescence | recombinant A3A, FAM/TAMRA ssDNA deamination fluorescence | actives 0.41% (n = 330,000) | DNA dC->dU-editing enzyme APOBEC-3A (Homo sapiens), P31941 | inhibition, % at 20 µM;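 active = at least 40% inhibition at 20 µM here, with at most 30% in a related deaminase screen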;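 note: plate controls were A3A with DMSO for no effect and wells lacking A3A enzyme for full effect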
A3G deaminase: APOBEC3G DNA deaminase inhibitors, primary screen, biochemical, fluorescence, single-stranded DNA substrate, uHTS. DNA dC->dU-editing enzyme APOBEC-3G (Homo sapiens), Q9HC16. inhibition, % at 20 µM. actives 0.28% (n = 330,000). recombinant A3G, ssDNA deamination FAM/TAMRA fluorescence;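 active = inhibition of at least 40% at 20 µM, with no more than 30% in the related APOBEC3A deaminase screen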;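 note: plate controls were DMSO wells with A3G for no effect and wells lacking A3G enzyme for full effect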
Target sequence (Q9HC16 whole entry, looked up): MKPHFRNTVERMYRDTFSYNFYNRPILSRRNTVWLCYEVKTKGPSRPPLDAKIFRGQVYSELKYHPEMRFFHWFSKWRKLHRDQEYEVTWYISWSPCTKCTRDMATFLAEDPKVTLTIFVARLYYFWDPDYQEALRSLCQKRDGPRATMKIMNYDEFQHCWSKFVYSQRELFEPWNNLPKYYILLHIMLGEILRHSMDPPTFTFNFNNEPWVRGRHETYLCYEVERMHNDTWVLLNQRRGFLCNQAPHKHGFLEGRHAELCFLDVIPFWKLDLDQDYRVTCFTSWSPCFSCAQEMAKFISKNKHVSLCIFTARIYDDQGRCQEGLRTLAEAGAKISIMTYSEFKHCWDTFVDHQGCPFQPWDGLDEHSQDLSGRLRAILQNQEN
LANA DNA inh: inhibitors of KSHV C-LANA binding to DNA, primary screen, biochemical, fluorescence polarization, FAM-LBS DNA, MBP-C-LANA, single point; AID 504423, 2011; inhibition, % at 9 µM; actives 0.078% (n = 340,000);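 active = highest replicate inhibition at or above 60% at 9 µM, even if other replicates fall short; inactive = all replicates below 60% inhibition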;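 note: 0% = neutral control wells and 100% = 4 µM acridine orange control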
CAL PDZ FP-1: untagged CAL PDZ binding inhibitors, primary screen, biochemical, fluorescence polarization, HTS | Golgi-associated PDZ and coiled-coil motif-containing protein (Homo sapiens), Q9HD26 | purified CAL PDZ, TMR-peptide fluorescence polarization, 1 h | inhibition, % at 24.9 µM | actives 0.92% (n = 300,000);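 active = mean inhibition of at least 30% with at least half of replicates also reaching 30%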;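 note: 0% = DMSO neutral control and 100% = excess unlabeled competitor peptide PRC23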
CAL PDZ FP-2: CAL PDZ peptide-binding inhibitors, primary screen, biochemical, fluorescence polarization, Cer-tagged CAL PDZ, HTS; purified CAL PDZ, TMR-peptide fluorescence polarization, 1 h; AID 504414, 2011; inhibition, % at 20 µM; actives 0.02% (n = 330,000);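 active = highest replicate inhibition of at least 40%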;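 note: plate controls were DMSO neutral control wells for no effect and unlabeled competitor peptide control wells for full effect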
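material = purified tagged CAL PDZ domain construct (CerCALP) | compound dosing = 20 µM, one dose | times = 1 h at RT | measured by = fluorescence polarization from S- and P-plane intensities, G-factor corrected | read-out = inhibition from polarization loss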
An asterisk follows results filed as active; . = no result shown; + = active, no number. This is a sample that favours compounds with a hit; in the whole collection about 1.7% have one here.

SMILES | Keap1 Nrf2 FP | APOBEC3A inh | A3G deaminase | LANA DNA inh | CAL PDZ FP-1 | CAL PDZ FP-2
Brc1cccc(CNCC2CCCO2)c1 (centres undefined) | 3 | -1 | -4 | 0 | 5 | 54*
CN(C(=O)CSc1nnc(-c2c[nH]c3ccccc23)n1C1CC1)C1CCS(=O)(=O)C1 (centres undefined) | 3 | -4 | -9 | -1 | 0 | 0
CN1C(=O)S/C(=C/c2cccn2-c2cccc(C(=O)O)c2)C1=O | -4 | . | . | 0 | 1 | -1
O=[N+]([O-])c1cccc(-c2c[n+]3c(n2-c2ccccc2)SCC3)c1 | -1 | 4 | 0 | 0 | 48* | -1
CC(C)(C)c1ccc(C(=O)NC(=O)CSc2n[nH]c(N)n2)cc1 | -4 | -2 | -3 | 0 | -5 | -1
Cc1cc(C)n(-c2ccc(C(=O)OCC(=O)NCc3ccco3)cc2)n1 | -3 | 0 | -2 | 1 | 40* | .
Cc1ccc(S(=O)(=O)N(C)C)cc1NC(=O)CSc1ncn[nH]1 | 2 | -3 | -8 | -1 | 34* | -1
CCCCc1ccc(S(=O)(=O)Nc2nnc(C)s2)cc1 | -4 | -7 | -5 | 0 | 52* | -5
N#C/C(=C/c1ccc(O)c(O)c1)c1nc2ccccc2[nH]1 | -9 | -11 | -26 | 1 | 114* | 3
CCc1ccccc1NC(=O)CNC(=O)c1cc(C2CC2)nc2c1cnn2C(C)C | 2 | 3 | -4 | 0 | -4 | -1
COC(=O)C1=CN(Cc2ccc(OC)c(OC)c2)C=C(C(=O)OC)C1c1cccc(F)c1 | 5 | -7 | -8 | 1 | 58* | -15
Cc1ccc(C)c(OCC(=O)Nc2cc(C)on2)c1 | 1 | -4 | -11 | 1 | . | -1
COc1ccc(Cc2nnc(NC(=O)CS(=O)(=O)c3ccc(C)cc3)s2)cc1OC | 0 | 2 | 1 | 1 | 2 | -1
COc1ccccc1C(=O)N/N=C(\C)CC(=O)Nc1ccc(Cl)cn1 | 2 | -3 | -6 | -2 | 65* | -1
COC(=O)c1c(NC(=O)CN(C)CC(=O)Nc2ccc(C)cc2)sc2c1CCC(C)C2 (centres undefined) | -3 | -2 | -4 | -1 | 69* | 0
O=C(Nc1ccc2c(c1)CCC2)c1ccc(F)cc1 | 7 | 0 | -2 | 0 | -10 | -1
Cc1c(C(=O)N2CCCCC2)c(S(=O)(=O)NCc2ccccc2Cl)c(C)n1C | -7 | -2 | 2 | 1 | 38* | -2
COc1cccc(CNC(=O)C(C)n2ccc3cc(S(=O)(=O)N4CCCC4)ccc32)c1 (centres undefined) | 3 | 2 | 0 | -2 | 42* | -1
Cc1cn(CC(=O)NCc2ccccn2)c(=O)[nH]c1=O | -5 | . | . | 0 | + | 0
COc1ccc(/C=C2\C(=O)NCC(=O)N2Cc2ccccc2)cc1 | -4 | -2 | -4 | 0 | -4 | -2
c1cnn(Cc2cnc(N3CCOCC3)s2)c1 | 1 | -4 | -9 | 1 | 61* | -1
CCN(CC)CCCOC(=O)C1(c2ccccc2)CCCC1 | 4 | -6 | -7 | -1 | -1 | -1
C=CCn1c(=O)c(C(=O)NC(C)c2ccccc2)c(O)c2ccccc21 (centres undefined) | 3 | -6 | -7 | -1 | -5 | 0
CC(C)(C)c1ccc(C(=O)NN2C(=O)CSC2=S)cc1 | 3 | 0 | -7 | 0 | -9 | 0
Cc1ccc(/C=N/n2c(-c3cccnc3)n[nH]c2=S)o1 | -3 | -2 | 39 | -1 | . | 0
